“And” between values parts separate entries of the source, which are not always exact repeats. Equal entries are not always repeated.
Legend:
Rattus norvegicus [1] = organism: Rattus norvegicus; assay: Tissue biodistribution into estrogen-primed immature female rat uterus/blood at 1 hr low time interval; type: ADME, organism-based; details: in vivo
Outline: (§1)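 Immature female Sprague-Dawley rats (25 days old, ≈50 g, five per time point) primed with estradiol, 5 μg sc daily for 2 days in 50% ethanol/sunflower seed oil, used 24 h after the last injection. The 18F-labeled ligand was given iv by tail vein in 10% ethanol/saline. Decapitated at 1 or 3 h; blood and organs weighed and gamma-counted. Reported as %ID/g ± SD, n = 5.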

[2] = Partition coefficient (logP); type: physicochemical; details: octanol/water
Outline: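 log P(o/w) (octanol/water) estimated by a reversed-phase HPLC method.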

Rattus norvegicus [3] = organism: Rattus norvegicus; assay: Tissue biodistribution into estrogen-primed immature female rat brain at 1 hr low time interval; type: ADME, organism-based; details: in vivo; outline: as §1
Rattus norvegicus [4] = organism: Rattus norvegicus; assay: Tissue biodistribution into estrogen-primed immature female rat bone at 1 hr blocked time interval; type: ADME, organism-based, Bone element; details: in vivo; outline: as §1
Rattus norvegicus [5] = organism: Rattus norvegicus; assay: Tissue biodistribution into estrogen-primed immature female rat uterus at 1 hr blocked time interval; type: ADME, organism-based; details: in vivo; outline: as §1
Rattus norvegicus [6] = organism: Rattus norvegicus; assay: Tissue biodistribution into estrogen-primed immature female rat liver at 1 hr blocked time interval; type: ADME, organism-based; details: in vivo; outline: as §1
[7] = target: T1, Progesterone receptor (Homo sapiens) (UniProt P06401); assay: Nonspecific binding affinity against progesterone receptor was estimated relative to compound R5020
T1 sequence (whole entry): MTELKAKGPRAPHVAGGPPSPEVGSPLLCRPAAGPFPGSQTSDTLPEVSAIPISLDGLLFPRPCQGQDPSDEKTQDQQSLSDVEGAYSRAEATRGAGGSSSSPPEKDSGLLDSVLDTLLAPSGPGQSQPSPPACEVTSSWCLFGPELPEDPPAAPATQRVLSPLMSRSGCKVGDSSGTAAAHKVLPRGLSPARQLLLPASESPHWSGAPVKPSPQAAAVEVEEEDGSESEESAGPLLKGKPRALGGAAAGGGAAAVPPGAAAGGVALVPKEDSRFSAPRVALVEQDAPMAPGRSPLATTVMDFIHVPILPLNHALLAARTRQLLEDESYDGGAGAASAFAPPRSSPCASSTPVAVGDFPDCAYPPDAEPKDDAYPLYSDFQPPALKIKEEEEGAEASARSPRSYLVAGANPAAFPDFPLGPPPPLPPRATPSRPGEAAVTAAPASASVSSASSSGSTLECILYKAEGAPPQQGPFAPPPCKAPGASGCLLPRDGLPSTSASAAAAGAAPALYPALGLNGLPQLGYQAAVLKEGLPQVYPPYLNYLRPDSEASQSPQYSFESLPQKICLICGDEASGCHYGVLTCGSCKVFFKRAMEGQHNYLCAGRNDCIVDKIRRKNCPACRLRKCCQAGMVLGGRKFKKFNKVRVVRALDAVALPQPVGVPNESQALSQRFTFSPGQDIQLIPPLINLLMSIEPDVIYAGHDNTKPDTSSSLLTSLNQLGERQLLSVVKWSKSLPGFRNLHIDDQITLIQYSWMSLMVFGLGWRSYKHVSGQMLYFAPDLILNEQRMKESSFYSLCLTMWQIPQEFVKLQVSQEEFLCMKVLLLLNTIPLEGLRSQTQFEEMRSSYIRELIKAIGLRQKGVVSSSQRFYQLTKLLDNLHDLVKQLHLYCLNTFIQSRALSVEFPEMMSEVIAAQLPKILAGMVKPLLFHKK

Rattus norvegicus [8] = organism: Rattus norvegicus; assay: Tissue biodistribution into estrogen-primed immature female rat lung at 1 hr time interval; type: ADME, organism-based; details: in vivo; outline: as §1
Rattus norvegicus [9] = organism: Rattus norvegicus; assay: Tissue biodistribution into estrogen-primed immature female rat blood at 1 hr blocked time interval; type: ADME, organism-based; details: in vivo; outline: as §1
Rattus norvegicus [10] = organism: Rattus norvegicus; assay: Tissue biodistribution into estrogen-primed immature female rat muscle at 1 hr blocked time interval; type: ADME, organism-based; details: in vivo; outline: as §1
Rattus norvegicus [11] = organism: Rattus norvegicus; assay: Tissue biodistribution into estrogen-primed immature female rat muscle at 1 hr low time interval; type: ADME, organism-based; details: in vivo; outline: as §1
Rattus norvegicus [12] = organism: Rattus norvegicus; assay: Tissue biodistribution into estrogen-primed immature female rat ovaries at 1 hr time interval; type: ADME, organism-based, Female gonad; details: in vivo; outline: as §1
Rattus norvegicus [13] = organism: Rattus norvegicus; assay: Tissue biodistribution into estrogen-primed immature female rat uterus/blood at 1 hr time interval; type: ADME, organism-based; details: in vivo; outline: as §1
Rattus norvegicus [14] = organism: Rattus norvegicus; assay: Tissue biodistribution into estrogen-primed immature female rat uterus at 1 hr time interval; type: ADME, organism-based; details: in vivo; outline: as §1
Rattus norvegicus [15] = organism: Rattus norvegicus; assay: Tissue biodistribution into estrogen-primed immature female rat kidney at 1 hr blocked time interval; type: ADME, organism-based; details: in vivo; outline: as §1
Rattus norvegicus [16] = organism: Rattus norvegicus; assay: Tissue biodistribution into estrogen-primed immature female rat bone at 3 hr time interval; type: ADME, organism-based, Bone element; details: in vivo; outline: as §1
Rattus norvegicus [17] = organism: Rattus norvegicus; assay: Tissue biodistribution into estrogen-primed immature female rat ovaries at 1 hr low time interval; type: ADME, organism-based, Female gonad; details: in vivo; outline: as §1
Rattus norvegicus [18] = organism: Rattus norvegicus; assay: Tissue biodistribution into estrogen-primed immature female rat blood at 1 hr time interval; type: ADME, organism-based; details: in vivo; outline: as §1
Rattus norvegicus [19] = organism: Rattus norvegicus; assay: Tissue biodistribution into estrogen-primed immature female rat kidney at 1 hr time interval; type: ADME, organism-based; details: in vivo; outline: as §1
Rattus norvegicus [20] = organism: Rattus norvegicus; assay: Tissue biodistribution into estrogen-primed immature female rat lung at 1 hr blocked time interval; type: ADME, organism-based; details: in vivo; outline: as §1
Rattus norvegicus [21] = organism: Rattus norvegicus; assay: Tissue biodistribution into estrogen-primed immature female rat bone at 1 hr low time interval; type: ADME, organism-based, Bone element; details: in vivo; outline: as §1
Rattus norvegicus [22] = organism: Rattus norvegicus; assay: Tissue biodistribution into estrogen-primed immature female rat uterus/blood at 3 hr time interval; type: ADME, organism-based; details: in vivo; outline: as §1
Rattus norvegicus [23] = organism: Rattus norvegicus; assay: Tissue biodistribution into estrogen-primed immature female rat kidney at 3 hr time interval; type: ADME, organism-based; details: in vivo; outline: as §1
Rattus norvegicus [24] = organism: Rattus norvegicus; assay: Tissue biodistribution into estrogen-primed immature female rat muscle at 3 hr time interval; type: ADME, organism-based; details: in vivo; outline: as §1
Rattus norvegicus [25] = organism: Rattus norvegicus; assay: Tissue biodistribution into estrogen-primed immature female rat bone at 1 hr time interval; type: ADME, organism-based, Bone element; details: in vivo; outline: as §1
Rattus norvegicus [26] = organism: Rattus norvegicus; assay: Tissue biodistribution into estrogen-primed immature female rat brain at 1 hr blocked time interval; type: ADME, organism-based; details: in vivo; outline: as §1
Rattus norvegicus [27] = organism: Rattus norvegicus; assay: Tissue biodistribution into estrogen-primed immature female rat uterus at 1 hr low time interval; type: ADME, organism-based; details: in vivo; outline: as §1
Rattus norvegicus [28] = organism: Rattus norvegicus; assay: Tissue biodistribution into estrogen-primed immature female rat kidney at 1 hr low time interval; type: ADME, organism-based; details: in vivo; outline: as §1
Rattus norvegicus [29] = organism: Rattus norvegicus; assay: Tissue biodistribution into estrogen-primed immature female rat muscle at 1 hr time interval; type: ADME, organism-based; details: in vivo; outline: as §1
Rattus norvegicus [30] = organism: Rattus norvegicus; assay: Tissue biodistribution into estrogen-primed immature female rat uterus/muscle at 1 hr blocked time interval; type: ADME, organism-based; details: in vivo; outline: as §1
Rattus norvegicus [31] = organism: Rattus norvegicus; assay: Tissue biodistribution into estrogen-primed immature female rat fat at 1 hr low time interval; type: ADME, organism-based, Adipose tissue; details: in vivo; outline: as §1
Rattus norvegicus [32] = organism: Rattus norvegicus; assay: Tissue biodistribution into estrogen-primed immature female rat blood at 1 hr low time interval; type: ADME, organism-based; details: in vivo; outline: as §1
Rattus norvegicus [33] = organism: Rattus norvegicus; assay: Tissue biodistribution into estrogen-primed immature female rat liver at 1 hr low time interval; type: ADME, organism-based; details: in vivo; outline: as §1
Rattus norvegicus [34] = organism: Rattus norvegicus; assay: Tissue biodistribution into estrogen-primed immature female rat uterus at 3 hr time interval; type: ADME, organism-based; details: in vivo; outline: as §1
Rattus norvegicus [35] = organism: Rattus norvegicus; assay: Tissue biodistribution into estrogen-primed immature female rat lung at 1 hr low time interval; type: ADME, organism-based; details: in vivo; outline: as §1
Rattus norvegicus [36] = organism: Rattus norvegicus; assay: Tissue biodistribution into estrogen-primed immature female rat uterus/muscle at 1 hr time interval; type: ADME, organism-based; details: in vivo
Rattus norvegicus [37] = organism: Rattus norvegicus; assay: Tissue biodistribution into estrogen-primed immature female rat liver at 3 hr time interval; type: ADME, organism-based; details: in vivo; outline: as §1
Rattus norvegicus [38] = organism: Rattus norvegicus; assay: Tissue biodistribution into estrogen-primed immature female rat fat at 1 hr blocked time interval; type: ADME, organism-based, Adipose tissue; details: in vivo; outline: as §1
Rattus norvegicus [39] = organism: Rattus norvegicus; assay: Tissue biodistribution into estrogen-primed immature female rat liver at 1 hr time interval; type: ADME, organism-based; details: in vivo; outline: as §1
Rattus norvegicus [40] = organism: Rattus norvegicus; assay: Tissue biodistribution into estrogen-primed immature female rat uterus/blood at 1 hr blocked time interval; type: ADME, organism-based; details: in vivo; outline: as §1
Rattus norvegicus [41] = organism: Rattus norvegicus; assay: Tissue biodistribution into estrogen-primed immature female rat uterus/muscle at 1 hr low time interval; type: ADME, organism-based; details: in vivo; outline: as §1
Rattus norvegicus [42] = organism: Rattus norvegicus; assay: Tissue biodistribution into estrogen-primed immature female rat uterus/muscle at 3 hr time interval; type: ADME, organism-based; details: in vivo
Rattus norvegicus [43] = organism: Rattus norvegicus; assay: Tissue biodistribution into estrogen-primed immature female rat fat at 3 hr time interval; type: ADME, organism-based, Adipose tissue; details: in vivo; outline: as §1
Rattus norvegicus [44] = organism: Rattus norvegicus; assay: Tissue biodistribution into estrogen-primed immature female rat brain at 1 hr time interval; type: ADME, organism-based; details: in vivo; outline: as §1
Rattus norvegicus [45] = organism: Rattus norvegicus; assay: Tissue biodistribution into estrogen-primed immature female rat ovaries at 3 hr time interval; type: ADME, organism-based, Female gonad; details: in vivo; outline: as §1
Rattus norvegicus [46] = organism: Rattus norvegicus; assay: Tissue biodistribution into estrogen-primed immature female rat ovaries at 1 hr blocked time interval; type: ADME, organism-based; details: in vivo; outline: as §1
Rattus norvegicus [47] = organism: Rattus norvegicus; assay: Tissue biodistribution into estrogen-primed immature female rat fat at 1 hr time interval; type: ADME, organism-based, Adipose tissue; details: in vivo; outline: as §1
Rattus norvegicus [48] = organism: Rattus norvegicus; assay: Tissue biodistribution into estrogen-primed immature female rat brain at 3 hr time interval; type: ADME, organism-based; details: in vivo; outline: as §1
Rattus norvegicus [49] = organism: Rattus norvegicus; assay: Tissue biodistribution into estrogen-primed immature female rat lung at 3 hr time interval; type: ADME, organism-based; details: in vivo; outline: as §1
Rattus norvegicus [50] = organism: Rattus norvegicus; assay: Tissue biodistribution into estrogen-primed immature female rat blood at 3 hr time interval; type: ADME, organism-based; details: in vivo; outline: as §1

C[C@]12CCC3C(CCC4=CC(=O)CC[C@@H]43)C1C[C@H]1OC(c3ccco3)O[C@]12C(=O)CF (stereo partly specified)
Injected dose/g (Rattus norvegicus [1]): 14.95% | logP [2]: 4.11 | logP ([2]; read-out: logP): 3.87 | Injected dose/g (Rattus norvegicus [3]): 0.4% | Injected dose/g (Rattus norvegicus [4]): 1.29% | Injected dose/g (Rattus norvegicus [5]): 1.68% | Injected dose/g (Rattus norvegicus [6]): 2.49% | NSB [7]: 0.83 and 1.06 | Injected dose/g (Rattus norvegicus [8]): 2.38% | Injected dose/g (Rattus norvegicus [9]): 0.46% | Injected dose/g (Rattus norvegicus [10]): 0.71% | Injected dose/g (Rattus norvegicus [11]): 0.41% | Injected dose/g (Rattus norvegicus [12]): 2.76% | Uterus to blood concentration ratio (Rattus norvegicus [13]): 18.18% | Injected dose/g (Rattus norvegicus [14]): 6.8% | Injected dose/g (Rattus norvegicus [15]): 1.72% | Injected dose/g (Rattus norvegicus [16]): 1.3% | Injected dose/g (Rattus norvegicus [17]): 2.13% | Injected dose/g (Rattus norvegicus [18]): 0.38% | Injected dose/g (Rattus norvegicus [19]): 1.66% | Injected dose/g (Rattus norvegicus [20]): 1.16% | Injected dose/g (Rattus norvegicus [21]): 0.99% | uterus/blood ratio (Rattus norvegicus [22]): 48 | Injected dose/g (Rattus norvegicus [23]): 0.73% | Injected dose/g (Rattus norvegicus [24]): 0.26% | Injected dose/g (Rattus norvegicus [25]): 1.11% | Injected dose/g (Rattus norvegicus [26]): 0.49% | Injected dose/g (Rattus norvegicus [27]): 5.18% | Injected dose/g (Rattus norvegicus [28]): 1.14% | Injected dose/g (Rattus norvegicus [29]): 0.59% | uterus/muscle ratio (Rattus norvegicus [30]): 2.34 | Injected dose/g (Rattus norvegicus [31]): 2.15% | Injected dose/g (Rattus norvegicus [32]): 0.35% | Injected dose/g (Rattus norvegicus [33]): 1.81% | Injected dose/g (Rattus norvegicus [34]): 7.83% | Injected dose/g (Rattus norvegicus [35]): 1.51% | Uterus to muscle uptake ratio (Rattus norvegicus [36]): 11.63% | Injected dose/g (Rattus norvegicus [37]): 1.65% | Injected dose/g (Rattus norvegicus [38]): 2.4% | Injected dose/g (Rattus norvegicus [39]): 2.4% | uterus/blood ratio (Rattus norvegicus [40]): 3.68 | Injected dose/g (Rattus norvegicus [41]): 12.85% | ratio (Rattus norvegicus [42]): 32.2 | Injected dose/g (Rattus norvegicus [43]): 2.36% | Injected dose/g (Rattus norvegicus [44]): 0.57% | Injected dose/g (Rattus norvegicus [45]): 2.62% | Injected dose/g (Rattus norvegicus [46]): 1.65% | Injected dose/g (Rattus norvegicus [47]): 2.16% | Injected dose/g (Rattus norvegicus [48]): 0.18% | Injected dose/g (Rattus norvegicus [49]): 0.31% | Injected dose/g (Rattus norvegicus [50]): 0.19%

Reference: ChEMBL document CHEMBL1128440 (J Med Chem, 1995)
